From ChEMBL document CHEMBL4033794, “Discovery of Trifluoromethyl Glycol Carbamates as Potent and Selective Covalent Monoacylglycerol Lipase (MAGL) Inhibitors for Treatment of Neuroinflammation” (J Med Chem, 2018)
Calls of active or inactive are those of the source. No cut-off for these calls is given here.

How the values were obtained:
[1] = Lipophilicity, log D of the compound by HPLC analysis; assay type: physicochemical
Outline: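 LogD determined by an HPLC-based (eLogD) method.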

[2] = target: T1, Fatty-acid amide hydrolase 1 (Homo sapiens, UniProt O00519); assay: Inhibition of recombinant human FAAH using fluorogenic arachidonoyl-AMC as substrate preincubated for 30 mins followed by substrate addition measured after 60 mins by fluorescence based assay
T1 sequence (O00519 whole entry): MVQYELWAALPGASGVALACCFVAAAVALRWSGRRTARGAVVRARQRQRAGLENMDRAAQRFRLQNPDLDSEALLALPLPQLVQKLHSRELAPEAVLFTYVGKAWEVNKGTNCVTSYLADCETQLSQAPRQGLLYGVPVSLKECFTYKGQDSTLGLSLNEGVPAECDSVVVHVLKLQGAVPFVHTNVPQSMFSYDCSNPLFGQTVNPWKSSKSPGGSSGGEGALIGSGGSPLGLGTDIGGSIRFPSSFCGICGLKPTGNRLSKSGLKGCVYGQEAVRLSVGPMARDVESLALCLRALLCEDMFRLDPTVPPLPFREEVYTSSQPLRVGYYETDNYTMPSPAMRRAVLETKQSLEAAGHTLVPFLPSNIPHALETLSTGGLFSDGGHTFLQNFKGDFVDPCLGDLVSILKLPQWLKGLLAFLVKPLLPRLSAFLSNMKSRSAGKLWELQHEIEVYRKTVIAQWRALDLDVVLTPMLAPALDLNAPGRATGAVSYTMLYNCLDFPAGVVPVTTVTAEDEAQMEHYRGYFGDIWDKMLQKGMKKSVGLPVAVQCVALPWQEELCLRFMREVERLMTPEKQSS
Outline: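 Human recombinant FAAH (0.0125 U final) in 50 mM Tris pH 9.0, 1 mM EDTA, preincubated 30 min at room temperature with compound (30 μM to 0.3 nM final); arachidonoyl-AMC 5 μM added, 60 min reaction, read Ex/Em 355/460. Inhibition vs no-compound and full-inhibition controls; four-parameter fit; geometric mean of ≥3 experiments.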

[3] = target: T2, CES1 (liver carboxylesterase 1) (Homo sapiens, UniProt P23141); assay: (§1) Inhibition of human CES1 at 10 uM
T2 sequence (P23141 whole entry): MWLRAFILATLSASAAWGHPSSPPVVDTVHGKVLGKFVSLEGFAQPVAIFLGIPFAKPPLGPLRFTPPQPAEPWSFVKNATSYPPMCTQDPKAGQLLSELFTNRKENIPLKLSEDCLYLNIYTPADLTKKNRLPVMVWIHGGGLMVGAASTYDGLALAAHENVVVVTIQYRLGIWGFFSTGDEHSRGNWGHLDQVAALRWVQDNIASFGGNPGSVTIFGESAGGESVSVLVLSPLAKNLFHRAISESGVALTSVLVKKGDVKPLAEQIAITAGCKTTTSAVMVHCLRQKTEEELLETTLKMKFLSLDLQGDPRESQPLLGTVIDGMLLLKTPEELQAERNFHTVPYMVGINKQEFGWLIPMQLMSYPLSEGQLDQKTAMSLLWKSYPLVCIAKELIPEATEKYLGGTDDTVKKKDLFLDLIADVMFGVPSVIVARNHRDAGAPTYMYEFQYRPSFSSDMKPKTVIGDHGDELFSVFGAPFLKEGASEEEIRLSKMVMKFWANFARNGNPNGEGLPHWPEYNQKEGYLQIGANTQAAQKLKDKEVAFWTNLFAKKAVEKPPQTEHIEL
Outline: (§2)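 Panel of 42 human serine hydrolases, each exposed to inhibitor at 10 µM; activity expressed as percent inhibition.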

[4] = target: T3, Monoacylglycerol lipase ABHD6 (Homo sapiens) (UniProt Q9BV23); assay: Inhibition of human ABHD6 at 10 uM; outline: as §2
T3 sequence (whole entry): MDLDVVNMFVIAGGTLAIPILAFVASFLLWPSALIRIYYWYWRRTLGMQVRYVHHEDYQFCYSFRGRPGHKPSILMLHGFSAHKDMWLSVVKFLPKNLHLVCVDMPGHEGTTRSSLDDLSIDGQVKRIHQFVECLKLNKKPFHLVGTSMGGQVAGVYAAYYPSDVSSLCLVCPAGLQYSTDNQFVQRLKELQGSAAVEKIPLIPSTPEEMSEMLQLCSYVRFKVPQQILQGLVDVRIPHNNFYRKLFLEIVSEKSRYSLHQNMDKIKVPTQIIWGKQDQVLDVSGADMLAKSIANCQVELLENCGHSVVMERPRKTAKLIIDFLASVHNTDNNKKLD

[5] = target: T4, Monoglyceride lipase (Homo sapiens, UniProt Q99685); assay: Inhibition of recombinant human MAGL using fluorogenic-7HCA as substrate preincubated for 30 mins followed by substrate addition measured after 60 mins by fluorescence based assay
T4 sequence (Q99685 whole entry): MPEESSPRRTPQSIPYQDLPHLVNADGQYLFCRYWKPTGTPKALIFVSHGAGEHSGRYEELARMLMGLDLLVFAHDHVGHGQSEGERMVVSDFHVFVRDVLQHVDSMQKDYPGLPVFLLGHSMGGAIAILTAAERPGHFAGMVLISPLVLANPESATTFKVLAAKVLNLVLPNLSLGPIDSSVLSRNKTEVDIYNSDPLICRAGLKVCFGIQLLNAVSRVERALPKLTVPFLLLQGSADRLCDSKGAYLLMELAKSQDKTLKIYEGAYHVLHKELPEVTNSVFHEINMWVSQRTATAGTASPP

[6] = Kinetic solubility of the compound at pH 7.4; assay type: physicochemical; conditions: buffer, read-out: Kinetic_solubility
[7] = species on record: Homo sapiens; assay: Selectivity ratio of IC50 for recombinant human FAAH to IC50 for recombinant human MAGL
[8] = target: T5, Monoglyceride lipase (Homo sapiens) (UniProt Q99685); assay: Inhibition of recombinant human MAGL assessed as Kintact to Ki ratio using fluorogenic-7HCA as substrate measured after 60 mins by fluorescence based assay
T5 sequence (whole entry): T4 sequence (Q99685 whole entry)
Outline: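 Same MAGL fluorogenic setup (88 pM enzyme, 5 μM 7-HCA, HEPES pH 7.4 buffer) but substrate added immediately without preincubation; fluorescence read every minute to obtain progress curves across decreasing inhibitor concentrations; kobs derived per concentration and kinact/KI taken from plot of kobs versus concentration.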

[9] = Intrinsic clearance in human liver microsomes; assay type: ADME, microsome; conditions: read-out: CLH
Outline: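 Substrate depletion in human liver microsomes; intrinsic clearance scaled to mL/min/kg.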

[10] = target: T6, Liver carboxylesterase 1 (Homo sapiens, UniProt P23141); assay: as §1; conditions: 10 µM; outline: as §2
T6 sequence (P23141 whole entry): T2 sequence (P23141 whole entry)

[11] = target: T7, Fatty-acid amide hydrolase 2 (Homo sapiens) (UniProt Q6GMR7); assay: Inhibition of human FAAH2 at 10 uM; outline: as §2
T7 sequence (whole entry): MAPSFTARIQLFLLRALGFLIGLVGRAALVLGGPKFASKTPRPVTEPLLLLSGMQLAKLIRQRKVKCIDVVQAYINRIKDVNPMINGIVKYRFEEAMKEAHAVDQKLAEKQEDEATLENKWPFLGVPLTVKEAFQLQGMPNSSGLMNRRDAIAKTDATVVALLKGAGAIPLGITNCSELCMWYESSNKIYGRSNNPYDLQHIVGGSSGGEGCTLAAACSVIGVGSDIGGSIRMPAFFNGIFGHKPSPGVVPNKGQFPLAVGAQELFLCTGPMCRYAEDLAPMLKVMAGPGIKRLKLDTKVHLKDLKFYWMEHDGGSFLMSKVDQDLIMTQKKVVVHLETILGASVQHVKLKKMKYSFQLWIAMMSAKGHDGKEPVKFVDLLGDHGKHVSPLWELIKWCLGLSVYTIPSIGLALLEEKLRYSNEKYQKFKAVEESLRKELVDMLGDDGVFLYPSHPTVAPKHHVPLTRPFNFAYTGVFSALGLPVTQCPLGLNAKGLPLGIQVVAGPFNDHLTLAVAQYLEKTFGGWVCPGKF

[12] = target: T8, Fatty-acid amide hydrolase 1 (Homo sapiens) (UniProt O00519); assay: Inhibition of human FAAH at 10 uM; outline: as §2
T8 sequence (whole entry): T1 sequence (O00519 whole entry)

[13] = Lipophilicity, log D of the compound at pH 7.4 by shake flask method; assay type: physicochemical; conditions: buffer
[14] = target: T9, Cocaine esterase (Homo sapiens, UniProt O00748); assay: Inhibition of human CES2 at 10 uM; outline: as §2
T9 sequence (O00748 whole entry): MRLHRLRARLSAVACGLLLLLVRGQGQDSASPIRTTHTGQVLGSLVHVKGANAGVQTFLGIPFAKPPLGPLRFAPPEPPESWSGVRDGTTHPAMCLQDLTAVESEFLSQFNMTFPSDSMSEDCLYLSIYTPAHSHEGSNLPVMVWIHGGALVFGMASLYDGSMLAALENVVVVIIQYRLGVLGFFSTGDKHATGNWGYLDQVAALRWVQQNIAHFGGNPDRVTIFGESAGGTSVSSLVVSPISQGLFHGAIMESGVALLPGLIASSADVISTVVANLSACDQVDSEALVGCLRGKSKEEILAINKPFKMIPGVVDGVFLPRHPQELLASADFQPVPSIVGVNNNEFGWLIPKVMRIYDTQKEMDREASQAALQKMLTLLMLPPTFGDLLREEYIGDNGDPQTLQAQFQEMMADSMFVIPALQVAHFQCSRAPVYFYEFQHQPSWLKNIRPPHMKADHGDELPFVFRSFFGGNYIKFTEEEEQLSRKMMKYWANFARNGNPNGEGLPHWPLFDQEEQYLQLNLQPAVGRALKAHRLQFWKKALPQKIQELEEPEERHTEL

`O=C(Oc1ccc([N+](=O)[O-])cc1)N1CCC(C(O)(c2ccc3c(c2)OCO3)c2ccc3c(c2)OCO3)CC1` gave a logD [1] of 5.1 and an IC50 [2] greater than 11000 nM.
With `O=C(OC(C(F)(F)F)C(F)(F)F)N1C[C@@H]2[C@H](C1)[C@H]2c1ccn(-c2ccc(F)cc2)n1` the logD [1] was 5.6, the inhibition at 10 µM [3] was 58% and the inhibition [4] was 95%. It also gave an IC50 [5] of 1 to 1.4 nM, a solubility kinetic [6] of less than 1 µM and a Ratio IC50 [7] of 3000 to 4300. It also gave a Ratio [8] of 41700 M⁻¹ s⁻¹ and an IC50 [2] of 4300 nM.
Compound `O=C(OC[C@@H](O)C(F)(F)F)N1C[C@@H]2[C@H](C1)[C@H]2c1ccn(-c2ccc(F)cc2)n1` has a CLint scaled [9] of 9.4 mL/min/kg, a logD [1] of 4 and an IC50 [5] of 132 nM. It also gave a Ratio [8] of 244 M⁻¹ s⁻¹ and an IC50 [2] greater than 30000 nM.
In the case of `O=C(ON1C(=O)CCC1=O)N1C[C@@H]2[C@H](C1)[C@H]2c1ccn(-c2ccc(F)cc2)n1`, the “inhibition (INH)” value [10] is reported as “Not Active”, the inhibition [4] is reported as “inactive” and the IC50 [5] is reported as 46 nM. For the same compound, the inhibition [11] was “inactive”, the inhibition [12] was “inactive” and the logD [13] was 2.6. For the same compound, the “inhibition (INH)” value [14] was “Not Active”, the Ratio [8] was 156 M⁻¹ s⁻¹ and the IC50 [2] was 3600 nM.
`COC[C@@H](OC(=O)N1C[C@@H]2[C@H](C1)[C@H]2c1ccn(-c2ccc(F)cc2)n1)C(F)(F)F` gave a logD [1] of 4.2, an IC50 [5] of 354 nM and a Ratio [8] of 110 M⁻¹ s⁻¹. It also gave an IC50 [2] of 1940 nM.
Compound `CC(OC(=O)N1C[C@@H]2[C@H](C1)[C@H]2c1ccn(-c2ccc(F)cc2)n1)C(F)(F)F` (some centres not stated) has a logD [1] of 4.8, an IC50 [5] of 242 nM and a Ratio IC50 [7] greater than 95. For the same compound, the IC50 [2] was greater than 23000 nM.
Work on `O=C(O[C@@H](CO)C(F)(F)F)N1C[C@@H]2[C@H](C1)[C@H]2c1ccn(-c2ccc(F)cc2)n1` yielded a CLint scaled [9] of less than 8 mL/min/kg, a logD [1] of 3.9 and an IC50 [5] of 890 nM. For the same compound, the IC50 [2] was 26000 nM.
In the case of `O=C(O[C@H](CCO)C(F)(F)F)N1C[C@@H]2[C@H](C1)[C@H]2c1ccn(-c2ccc(F)cc2)n1`, the CLint scaled [9] is reported as less than 12 mL/min/kg, the logD [1] is reported as 4.2 and the IC50 [5] is reported as 582 nM. It also gave a Ratio [8] of 4570 M⁻¹ s⁻¹ and an IC50 [2] greater than 12000 nM.
Compound `O=C(O[C@H](CF)C(F)(F)F)N1C[C@@H]2[C@H](C1)[C@H]2c1ccn(-c2ccc(F)cc2)n1` has a logD [1] of 4.3, an IC50 [5] of 26 nM and a Ratio IC50 [7] of 73. It also gave a Ratio [8] of 1580 M⁻¹ s⁻¹ and an IC50 [2] of 1900 nM.
`O=C(OC(CO)C(F)(F)F)N1C[C@@H]2[C@H](C1)[C@H]2c1ccn(-c2ccc(F)cc2)n1` (some centres not stated) showed a logD [1] of 3.9, an IC50 [5] of 6 nM and an IC50 [2] of 14000 nM.
In the case of `O=C(Oc1ccc([N+](=O)[O-])cc1)N1C[C@@H]2[C@H](C1)[C@H]2c1ccn(-c2ccc(F)cc2)n1`, the IC50 [5] is reported as 24 nM, the logD [13] is reported as 4.2 and the Ratio [8] is reported as 2880 M⁻¹ s⁻¹. The IC50 [2] was 18 nM.
Compound `O=C(OCC(F)(F)F)N1C[C@@H]2[C@H](C1)[C@H]2c1ccn(-c2ccc(F)cc2)n1` has a logD [1] of 4.2, an IC50 [5] of 445 nM and a Ratio [8] of 103 M⁻¹ s⁻¹. The IC50 [2] was 970 nM.
